ChEMBL document CHEMBL2346591, “Oxadiazole-isopropylamides as potent and noncovalent proteasome inhibitors” (J Med Chem, 2013)
Calls of active or inactive are those of the source. No cut-off for these calls is given here.

Tests used:
[1] = Inhibition of chymotrypsin-like activity of rabbit 20s proteasome beta5 subunit using Suc-Leu-Leu-Val-Tyr-AMC as substrate after 1 hr by fluorescence assay; parameters: species or system Oryctolagus cuniculus
Oryctolagus cuniculus [2] = species: Oryctolagus cuniculus; experiment: Inhibition of chymotrypsin-like activity of rabbit 20s proteasome beta5 subunit using Suc-Leu-Leu-Val-Tyr-AMC as substrate at 10 uM after 1 hr by fluorescence assay
In short: (§1)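 Purified rabbit 20S proteasome at 1 nM, with or without compound, incubated 1 h at 37 °C in 50 mM Tris-HCl pH 7.6 with fluorogenic AMC peptide: 20 µM […] (CT-L), Bz-Val-Gly-Arg-AMC (T-L) or Z-Leu-Leu-Glu-AMC (PGPH-L).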

[3] = Inhibition of postglutamyl-peptide-hydrolysis-like activity of rabbit 20s proteasome beta1 subunit using benzyloxycarbonyl Z-Leu-Leu-Glu-AMC as substrate after 1 hr by fluorescence assay; parameters: species or system Oryctolagus cuniculus; in short: as §1
[4] = Inhibition of trypsin-like activity of rabbit 20s proteasome beta2 subunit using Bz-Val-Gly-Arg-AMC as substrate after 1 hr by fluorescence assay; parameters: species or system Oryctolagus cuniculus; in short: as §1
MDA-MB-468 = experiment: Cytotoxicity against human MDA-MB-468 cells assessed as decrease in cell survival after 120 hrs by MTT assay; format: functional, cell-based
In short: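 MDA-MB-468 cells (DMEM, 10% FBS, penicillin/streptomycin, 37 °C, 5% CO2) attached overnight, then exposed 120 h to varying inhibitor concentrations; medium replaced with complete medium containing 1 mg/ml MTT for 3 h at 37 °C, DMSO solubilisation, absorbance at 540 nm. IC50 from a four-parameter curve fit of % inhibition versus concentration.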

Oryctolagus cuniculus [5] = species: Oryctolagus cuniculus; experiment: Reversible inhibition of chymotrypsin-like activity of rabbit 20s proteasome beta5 subunit assessed as residual activity at 10 uM after 20 mins by dialysis method relative to control
Oryctolagus cuniculus [6] = species: Oryctolagus cuniculus; experiment: Covalent binding affinity to rabbit 20s proteasome beta5 subunit assessed as modification of TTTLAFK peptide after 30 mins by LC-MS/MS analysis
In short: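 Purified rabbit 20S proteasome (1 nM) incubated with inhibitor in 50 mM Tris-HCl pH 7.6 for 30 min at room temperature; acetonitrile added, then trypsin (enzyme:substrate 1:50) digestion for 4 h at 37 °C; peptides concentrated, C18 tip-extracted, then LC/MS-MS checking the N-terminal Thr-1 TTTLAFK peptide for modification versus vehicle (DMSO).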

[7] = target: T1, Proteasome Macropain subunit MB1 (Homo sapiens) (UniProt P28074); experiment: (§2) Inhibition of chymotrypsin-like activity of proteasome beta5 subunit in human MDA-MB-468 cells using Suc-Leu-Leu-Val-Tyr-AMC as substrate after 2 hrs by fluorescence assay; format: cell-based
T1 sequence (whole entry): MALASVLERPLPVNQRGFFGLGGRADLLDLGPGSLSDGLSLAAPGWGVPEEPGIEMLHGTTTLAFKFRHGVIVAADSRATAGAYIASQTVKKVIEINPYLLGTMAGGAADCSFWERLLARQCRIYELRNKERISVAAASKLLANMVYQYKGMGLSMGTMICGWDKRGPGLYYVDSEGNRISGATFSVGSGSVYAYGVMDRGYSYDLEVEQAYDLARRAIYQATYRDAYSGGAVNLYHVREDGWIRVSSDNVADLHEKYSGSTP

[8] = target: T2, Proteasome Macropain subunit MB1 (Homo sapiens, UniProt P28074); experiment: as §2; format: cell-based
T2 sequence (P28074 whole entry): T1 sequence (whole entry)

Oryctolagus cuniculus [9] = species: Oryctolagus cuniculus; experiment: Reversible inhibition of chymotrypsin-like activity of rabbit 20s proteasome beta5 subunit assessed as residual activity at 10 uM after 2 hrs by dialysis method relative to control
Oryctolagus cuniculus [10] = species: Oryctolagus cuniculus; experiment: Reversible inhibition of chymotrypsin-like activity of rabbit 20s proteasome beta5 subunit at 2.5 uM after 18 hrs by dialysis method

Row | Compound | IC50 [1] | other results
1 | Cc1ccccc1OCC(=O)N(Cc1nc(-c2ccccc2)no1)C(C)C |  | inhibition (Oryctolagus cuniculus [2]): inactive
2 | Cc1ccc(OCC(=O)NCc2nc(-c3ccc(C)cc3)no2)cc1 |  | inhibition (Oryctolagus cuniculus [2]): inactive
3 | CC(C)N(Cc1nc(-c2ccc(C(F)(F)F)cc2)no1)C(=O)COc1ccccc1 | 11200 nM | 
4 | CC(C)N(Cc1nc(-c2ccccc2)no1)C(=O)COc1ccc(Cl)cc1 | 510 nM | 
5 | Cc1ccc(CNC(=O)N(Cc2nc(-c3ccccc3)no2)C(C)C)cc1 |  | inhibition (Oryctolagus cuniculus [2]): inactive
6 | CC(C)N(Cc1nc(-c2ccccc2)no1)C(=O)CCc1ccc(C(F)(F)F)cc1 | 53500 nM | 
7 | CC(C)N(Cc1nc(-c2ccccc2)no1)C(=O)COc1ccc(C(=O)O)cc1 |  | inhibition (Oryctolagus cuniculus [2]): inactive
8 | CC(C)N(Cc1nc(-c2cccnc2)no1)C(=O)COc1ccc(C2CCCCC2)cc1 | 1360 nM | 
9 | CC(C)N(Cc1nc(-c2ccc(Cl)cc2)no1)C(=O)COc1ccc(Cl)cc1 | 1070 nM | 
10 | Cc1ccc(OCC(=O)N(CCc2nc(-c3ccccc3)no2)C(C)C)cc1 |  | inhibition (Oryctolagus cuniculus [2]): inactive
11 | Cc1ccc(OCC(=O)N(C)Cc2nc(-c3ccc(C)cc3)no2)cc1 | 29900 nM | 
12 | CC(C)N(Cc1nc(-c2ccccc2)no1)C(=O)COc1ccc(F)cc1 | 10100 nM | 
13 | Cc1ccc(NCC(=O)N(Cc2nc(-c3ccccc3)no2)C(C)C)cc1 | 5670 nM | 
14 | Cc1ccc(OCC(=O)N(Cc2nc(-c3ccc(C(F)(F)F)cc3)no2)C(C)C)cc1 | 970 nM | 
15 | Cc1ccc(-c2noc(CN(C(=O)COc3ccc(C(F)(F)F)cc3)C(C)C)n2)cc1 | 1080 nM | 
16 | CCN(Cc1nc(-c2ccc(C)cc2)no1)C(=O)COc1ccc(C)cc1 | 6040 nM | 
17 | CC(C)N(Cc1nc(-c2ccccc2)no1)C(=O)COc1ccc(-c2ccccc2)cc1 |  | inhibition (Oryctolagus cuniculus [2]): inactive
18 | Cc1ccc(OCC(=O)N(Cc2nc(-c3ccc(C)cc3)no2)C2CC2)cc1 |  | inhibition (Oryctolagus cuniculus [2]): inactive
19 | Cc1ccc(OCC(=O)N(Cc2nc(-c3ccc(C)cc3)no2)C(C)C)cc1 | 600 nM | IC50 [3]: > 100000 nM; Activity (Oryctolagus cuniculus [5]): > 70%; IC50 [4]: > 100000 nM; Activity (Oryctolagus cuniculus [6]): inactive; inhibition [7]: Dose-dependent effect; IC50 [8]: 3500 nM; Activity (MDA-MB-468): Active; Activity (Oryctolagus cuniculus [9]): 100%
20 | CC(C)N(Cc1nc(-c2ccccc2)no1)C(=O)COc1ccc(O)cc1 | 10100 nM | 

Row | Compound | IC50 [1] | other results
21 | Cc1cccc(OCC(=O)N(Cc2nc(-c3ccccc3)no2)C(C)C)c1 |  | inhibition (Oryctolagus cuniculus [2]): inactive
22 | CCCc1ccc(OCC(=O)N(Cc2nc(-c3ncccn3)no2)C(C)C)cc1 | 1270 nM | 
23 | CC(C)N(Cc1nc(-c2ccccc2)no1)C(=O)COc1ccc(C(=O)OC(C)(C)C)cc1 |  | inhibition (Oryctolagus cuniculus [2]): inactive
24 | CC(C)N(Cc1nc(-c2cccnc2)no1)C(=O)COc1ccc(O)cc1 | 980 nM | 
25 | Cc1ccc(OCC(=O)N(Cc2nc(-c3ccc(C)cc3)no2)CC(C)C)cc1 | 2370 nM | 
26 | CC(C)N(Cc1nc(-c2ccccc2)no1)C(=O)COc1ccccc1 | 6200 nM | 
27 | Cc1ccc(OCC(=O)N(Cc2nc(-c3ccccc3)no2)C(C)C)cn1 | 4000 nM | 
28 | CC(C)N(Cc1nc(-c2cccnc2)no1)C(=O)COc1ccc(F)cc1 | 1930 nM | 
29 | Cc1ccc(-c2noc(CN(C(=O)COc3ccccc3)C(C)C)n2)cc1 | 8500 nM | 
30 | Cc1ccc(-c2noc(CN(C(=O)COc3ccc(Cl)cc3)C(C)C)n2)cc1 | 1120 nM | 
31 | CC(C)N(Cc1nc(-c2ccc(C(F)(F)F)cc2)no1)C(=O)COc1ccc(C(F)(F)F)cc1 | 2530 nM | 
32 | Cc1ccc(OCC(=O)N(Cc2nc(-c3ccccn3)no2)C(C)C)cc1 | 3750 nM | 
33 | Cc1ccc(OCC(=O)N(Cc2nc(-c3ccc(C)cc3)no2)C(C)(C)C)cc1 |  | inhibition (Oryctolagus cuniculus [2]): inactive
34 | CC(C)N(Cc1nc(-c2ccc(Cl)cc2)no1)C(=O)COc1ccc(C(F)(F)F)cc1 | 940 nM | 
35 | CC(=O)N[C@@H](CSC(=O)[C@]1([C@@H](O)C(C)C)NC(=O)[C@H](C)[C@@H]1O)C(=O)O |  | inhibition (Oryctolagus cuniculus [10]): inactive; Activity (Oryctolagus cuniculus [6]): Active
36 | CC(C)N(Cc1nc(-c2cccnc2)no1)C(=O)COc1ccccc1 | 2710 nM | 
37 | CC(C)N(Cc1nc(-c2cccnc2)no1)C(=O)COc1ccc(C(C)(C)C)cc1 | 46500 nM | 
38 | CC(C)N(Cc1nc(-c2ccccc2)no1)C(=O)COc1ccc2cc(Br)ccc2c1 |  | inhibition (Oryctolagus cuniculus [2]): inactive
39 | CC(C)N(Cc1nc(-c2ccc(C(F)(F)F)cc2)no1)C(=O)COc1ccc(Cl)cc1 | 1410 nM | 

Now from value to compound, other results behind:

Row | IC50 [1] | Compound | other results
40 | 273 nM | CCCc1ccc(OCC(=O)N(Cc2nc(-c3ccc(C)cc3)no2)C(C)C)cc1 | 
41 | 99 nM | CCc1ccc(OCC(=O)N(Cc2nc(-c3cccnc3)no2)C(C)C)cc1 | 
42 | 27 nM | CCCc1ccc(OCC(=O)N(Cc2nc(-c3cccnc3)no2)C(C)C)cc1 | IC50 [3]: > 100000 nM; IC50 [4]: > 100000 nM; Activity (MDA-MB-468): Active
43 | 140 nM | CC(C)N(Cc1nc(-c2cccnc2)no1)C(=O)COc1ccc(Cl)cc1 | 
44 | 450 nM | Cc1ccc(OCC(=O)N(Cc2nc(-c3ccc(Cl)cc3)no2)C(C)C)cc1 | 
45 | 310 nM | Cc1ccc(OCC(=O)N(Cc2nc(-c3ccccc3)no2)C(C)C)cc1 | 
46 | 120 nM | CCCCCc1ccc(OCC(=O)N(Cc2nc(-c3cccnc3)no2)C(C)C)cc1 | 
47 | 260 nM | CCc1ccc(OCC(=O)N(Cc2nc(-c3ccccc3)no2)C(C)C)cc1 | 
48 | 220 nM | Cc1ccc(OCC(=O)N(Cc2nc(-c3cccnc3)no2)C(C)C)cc1 | 
49 | 430 nM | CC(C)N(Cc1nc(-c2ccccc2)no1)C(=O)COc1ccc(C(F)(F)F)cc1 | 
50 | 440 nM | CC(C)c1ccc(OCC(=O)N(Cc2nc(-c3cccnc3)no2)C(C)C)cc1 | 
51 | 39 nM | CCCCc1ccc(OCC(=O)N(Cc2nc(-c3cccnc3)no2)C(C)C)cc1 | 
52 | 105 nM | CCCc1ccc(OCC(=O)N(Cc2nc(-c3cnccn3)no2)C(C)C)cc1 | 
53 | 140 nM | CC(C)Cc1ccc(OCC(=O)N(Cc2nc(-c3cccnc3)no2)C(C)C)cc1 | 
54 | 370 nM | Cc1ccc(OCC(=O)N(Cc2nc(-c3ccncc3)no2)C(C)C)cc1 | 
55 | 107 nM | CCCCc1ccc(OCC(=O)N(Cc2nc(-c3cnccn3)no2)C(C)C)cc1 | 
56 | 430 nM | CCCCCCc1ccc(OCC(=O)N(Cc2nc(-c3cccnc3)no2)C(C)C)cc1 | 
57 | 379 nM | CC(C)N(Cc1nc(-c2cccnc2)no1)C(=O)c1cc2ccccc2o1 | 
